Test results from paper PMC9066701 (RSC Advances, 2019).
Like-named read-outs stand apart in the source and are kept apart here.

Tests used:
[1] = system: HepG-2 cells; assay: Mitochondrial membrane potential by JC-1 staining; type: cell-based, human; settings: HepG-2, 30 μM, 48 hours, negative control 5.42
[2] = system: HepG-2 human hepatocellular carcinoma cell line; assay: MTT cytotoxicity assay, HepG-2; type: cell-based; settings: read-out: IC50 HepG-2
Summary of the method: (§1)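 Adherent cells kept in DMEM with 10% FBS at 37 °C, 5% CO2, seeded at 5 × 10^3 cells per well and left overnight. Test compound in DMF diluted in medium (DMF final < 0.4%) for 48 h at 37 °C. MTT (5 mg mL−1) added for 4 h, formazan dissolved in DMSO, A570 read. IC50 from % inhibition versus log concentration; cisplatin run as reference.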

[3] = system: NCI-H460 large cell lung cancer cell line; assay: MTT cytotoxicity assay, NCI-H460; type: cell-based; settings: read-out: IC50 NCI-H460
Summary of the method: as §1

[4] = system: MCF-7 human breast carcinoma cell line; assay: MTT cytotoxicity assay, MCF-7; type: cell-based; settings: read-out: IC50 MCF-7
Summary of the method: as §1

[5] = system: BGC803 human gastric cancer cell line; assay: MTT cytotoxicity assay, BGC803; type: cell-based; settings: read-out: IC50 BGC803
Summary of the method: as §1

[6] = system: HUVEC human umbilical vein endothelial cell line; assay: MTT cytotoxicity assay, HUVEC; type: cell-based; settings: read-out: IC50 HUVEC, 48 h drug exposure, normal cells
Summary of the method: as §1

[7] = system: SGC7901/CDDP cisplatin-resistant gastric cancer cell line; assay: MTT cytotoxicity assay, SGC7901/CDDP; type: cell-based; settings: read-out: IC50 SGC7901/CDDP, 48 h drug exposure
Summary of the method: as §1

[8] = system: SGC7901 gastric cancer cell line; assay: MTT cytotoxicity assay, SGC7901; type: cell-based; settings: read-out: IC50 SGC7901, 48 h drug exposure
Summary of the method: as §1

[9] = system: HepG-2 cells; assay: Annexin V-FITC/PI apoptosis assay by flow cytometry; type: cell-based, human; settings: HepG-2, 50 μM, 24 hours
[10] = reported for kiteplatin; same experimental conditions; cited from earlier work
[11] = PBS, 37 °C, pH 7.0; cited from earlier work

Compound | Red-green fluorescence ratio (FL2/FL1) [1] | IC50 ([2]; MTT assay, 48 h drug exposure) [µM] | IC50 ([3]; MTT assay, 48 h drug exposure) [µM] | IC50 ([4]; MTT assay, 48 h drug exposure) [µM] | IC50 ([5]; MTT assay, 48 h drug exposure) [µM] | further results
N#CC(C#N)=NNc1cccc(Cl)c1 [CCCP, carbonylcyanide-m-chlorophenylhydrazone] | 0.04 |  |  |  |  | 
N.N.O=C([O-])C1(C(=O)[O-])CCC1.[Pt+2] [Carboplatin, carboplatin] | 2.56 | 42.3 ± 2.55 | 52.9 ± 4.98 | 179 ± 10.6 | 77.1 ± 5.35 | 
N.N.[Cl][Pt][Cl] [Cisplatin, cisplatin] | 0.54 | 27.8 ± 2.56 | 14.8 ± 1.35 | 29.2 ± 1.38 | 21.6 ± 1.35 | IC50 [6]: 36.9 ± 2.23 µM; IC50 [7]: 35.6 ± 2.55 µM; IC50 [8]: 9.96 ± 0.87 µM; apoptotic rate (early + late) [9]: 28.79%
O=C(O)C(Cl)Cl [DCA, Dichloroacetate] | 4.17 |  |  |  |  | IC50 ([2]; Homo sapiens, HepG2, 48 h): > 100 µM; IC50 ([3]; Homo sapiens, NCI-H460, 48 h): > 100 µM; IC50 ([4]; Homo sapiens, MCF7, 48 h): > 100 µM; IC50 ([5]; Homo sapiens, BGC803, 48 h): > 100 µM
O=C1[O][Pt]2([NH][C@@H]3CCCC[C@H]3[NH]2)[O]C1=O [Oxaliplatin, oxaliplatin] | 0.94 | 26.5 ± 2.55 | 13.4 ± 1.13 | 41.3 ± 3.43 | 29.1 ± 1.65 | IC50 [6]: 51 ± 4.42 µM; IC50 [7]: 99.4 ± 5.23 µM; IC50 [8]: 13.5 ± 1.55 µM; apoptotic rate (early + late) [9]: 21.74%
NC1CCC(N)CC1.[Cl][Pt+2][Cl] (stereo not shown) [kiteplatin] |  |  |  |  |  | half-life [10]: 1 h
ct-[Pt(NH3)2(TFA)2(CBCDA)] [ct-[Pt(NH3)2(TFA)2(CBCDA)] (5)] |  |  |  |  |  | t1/2 [11]: 2.37 h
